From ChEMBL document CHEMBL2417369, “Synthesis and evaluation of heteroaryl substituted diazaspirocycles as scaffolds to probe the ATP-binding site of protein kinases” (Bioorg Med Chem, 2013) come the findings set out here.

pIC50: −log10 of the molar value.

A short description of assay [1]: Inhibition of PKA (unknown origin) using LRRASLG as substrate after 1 hr by fluorescence assay. Also noted: species or system Homo sapiens.
The target in assay [2] is RAF proto-oncogene serine/threonine-protein kinase (Homo sapiens) (UniProt P04049). Nature of the assay: Inhibition of c-RAF (unknown origin) at 30 uM by microfluidic mobility shift assay relative to control. A digest of the protocol:
(§1)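 Single-point screen against a 24-kinase panel in a commercial microfluidic assay format. Compounds were tested at 30 µM, with ATP at approximately the Km,[ATP] of each enzyme. H-89 was included on each assay plate as an internal control.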

Assay [3] addresses T1, Protein kinase C epsilon type (Homo sapiens) (UniProt Q02156).
T1 sequence (whole entry): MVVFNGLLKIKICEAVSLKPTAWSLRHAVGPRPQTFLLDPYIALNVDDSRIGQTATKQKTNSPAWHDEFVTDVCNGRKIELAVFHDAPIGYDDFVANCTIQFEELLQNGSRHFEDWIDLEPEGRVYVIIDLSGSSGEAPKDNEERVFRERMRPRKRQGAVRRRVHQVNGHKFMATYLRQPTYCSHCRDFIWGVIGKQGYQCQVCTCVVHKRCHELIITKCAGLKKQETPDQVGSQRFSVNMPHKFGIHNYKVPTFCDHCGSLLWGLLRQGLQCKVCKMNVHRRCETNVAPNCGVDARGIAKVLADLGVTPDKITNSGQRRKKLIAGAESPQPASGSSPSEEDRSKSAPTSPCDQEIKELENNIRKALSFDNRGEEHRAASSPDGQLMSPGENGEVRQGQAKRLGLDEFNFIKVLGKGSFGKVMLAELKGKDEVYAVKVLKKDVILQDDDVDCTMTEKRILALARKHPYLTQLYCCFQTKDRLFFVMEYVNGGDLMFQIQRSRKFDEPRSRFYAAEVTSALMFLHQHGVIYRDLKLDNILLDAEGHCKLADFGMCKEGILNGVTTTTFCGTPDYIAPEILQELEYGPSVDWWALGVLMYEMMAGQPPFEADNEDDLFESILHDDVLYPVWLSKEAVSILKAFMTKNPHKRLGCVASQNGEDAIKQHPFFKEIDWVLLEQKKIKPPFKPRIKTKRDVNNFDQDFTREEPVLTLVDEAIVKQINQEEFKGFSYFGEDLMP
Nature of the assay: Inhibition of PKCepsilon (unknown origin) at 30 uM by microfluidic mobility shift assay relative to control. A digest of the protocol: as §1

In assay [4] the target is Protein kinase C gamma type (Homo sapiens) (UniProt P05129). Briefly: Inhibition of PKCgamma (unknown origin) at 30 uM by microfluidic mobility shift assay relative to control. A digest of the protocol:
as §1

Assay [5] has as its target T2, Serine/threonine-protein kinase Sgk3 (Homo sapiens) (UniProt Q96BR1).
T2 sequence (whole entry): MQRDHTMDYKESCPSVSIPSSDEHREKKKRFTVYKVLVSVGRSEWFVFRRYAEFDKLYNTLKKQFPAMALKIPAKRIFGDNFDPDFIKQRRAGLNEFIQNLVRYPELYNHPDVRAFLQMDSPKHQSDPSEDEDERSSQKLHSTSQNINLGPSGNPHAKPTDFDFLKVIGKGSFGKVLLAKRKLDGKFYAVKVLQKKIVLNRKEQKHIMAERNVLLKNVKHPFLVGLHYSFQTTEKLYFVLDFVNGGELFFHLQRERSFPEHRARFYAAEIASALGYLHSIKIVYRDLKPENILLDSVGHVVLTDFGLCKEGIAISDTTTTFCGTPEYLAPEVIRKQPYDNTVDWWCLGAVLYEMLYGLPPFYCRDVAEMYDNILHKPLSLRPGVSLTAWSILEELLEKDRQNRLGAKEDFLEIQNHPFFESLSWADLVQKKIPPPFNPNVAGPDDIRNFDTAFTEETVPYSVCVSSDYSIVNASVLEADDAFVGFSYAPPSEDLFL
Briefly: Inhibition of SGK3 (unknown origin) at 30 uM by microfluidic mobility shift assay relative to control. A digest of the protocol: as §1

For assay [6], the target named is T3, Calcium/calmodulin-dependent protein kinase type IV (Homo sapiens) (UniProt Q16566).
T3 sequence (whole entry): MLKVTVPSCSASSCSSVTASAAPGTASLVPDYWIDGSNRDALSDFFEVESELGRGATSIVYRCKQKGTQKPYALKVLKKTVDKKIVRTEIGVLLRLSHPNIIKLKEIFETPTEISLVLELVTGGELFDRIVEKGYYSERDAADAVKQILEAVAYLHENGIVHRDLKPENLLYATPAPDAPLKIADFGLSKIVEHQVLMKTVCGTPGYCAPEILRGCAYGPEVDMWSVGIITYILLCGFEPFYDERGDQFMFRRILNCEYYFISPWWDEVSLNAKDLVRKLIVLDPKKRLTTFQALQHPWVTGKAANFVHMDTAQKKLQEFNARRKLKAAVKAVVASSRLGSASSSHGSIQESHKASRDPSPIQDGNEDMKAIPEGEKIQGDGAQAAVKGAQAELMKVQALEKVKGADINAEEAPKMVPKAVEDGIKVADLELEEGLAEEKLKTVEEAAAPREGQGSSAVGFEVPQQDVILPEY
Briefly: Inhibition of CAMK4 (unknown origin) at 30 uM by microfluidic mobility shift assay relative to control. The method, boiled down: (§2)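 Single-point screen at 30 µM test compound across a 24-kinase panel in a microfluidic assay format. ATP was set near each enzyme's Km,[ATP]. […] The pan-AGC inhibitor H-89 served as an internal control on every assay plate.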

Assay [7] addresses Platelet-derived growth factor receptor (Homo sapiens) (UniProt P09619+P16234). Briefly: Inhibition of PDGFR (unknown origin) at 30 uM by microfluidic mobility shift assay relative to control. Type of assay: protein-complex assay. The method, boiled down:
as §2

The target in assay [8] is Rho-associated protein kinase 2 (Homo sapiens) (UniProt O75116). Nature of the assay: Inhibition of ROCK2 (unknown origin) at 30 uM by microfluidic mobility shift assay relative to control. The method, boiled down:
as §1

In assay [9] the target is Tyrosine-protein kinase BTK (Homo sapiens) (UniProt Q06187). Briefly: Inhibition of BTK (unknown origin) at 30 uM by microfluidic mobility shift assay relative to control. The method, boiled down: as §2
The test system of assay [10] is Tyrosine-protein kinase ABL1 (Homo sapiens), P00519 [Q252H]. Nature of the assay: Inhibition of ABL Q252H mutant (unknown origin) at 30 uM by microfluidic mobility shift assay relative to control. Type of assay: protein assay. A digest of the protocol: as §2
Another assay concerns the target T4, Aurora kinase A (Homo sapiens, UniProt O14965).
T4 sequence (O14965 whole entry): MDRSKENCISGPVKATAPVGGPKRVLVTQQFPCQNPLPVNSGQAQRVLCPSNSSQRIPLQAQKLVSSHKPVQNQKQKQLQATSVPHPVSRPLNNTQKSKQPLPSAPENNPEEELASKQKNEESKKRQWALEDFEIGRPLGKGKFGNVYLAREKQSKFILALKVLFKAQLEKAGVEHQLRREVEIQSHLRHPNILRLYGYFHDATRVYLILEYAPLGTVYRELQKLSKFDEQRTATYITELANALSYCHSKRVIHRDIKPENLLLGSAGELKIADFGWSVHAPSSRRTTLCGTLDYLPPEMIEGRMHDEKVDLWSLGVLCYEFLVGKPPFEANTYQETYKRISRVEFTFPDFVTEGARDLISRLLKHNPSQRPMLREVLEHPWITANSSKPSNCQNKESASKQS
Nature of the assay: Inhibition of AURA (unknown origin) by microfluidic mobility shift assay.

Chain of RAF proto-oncogene serine/threonine-protein kinase (Homo sapiens) (P04049 whole entry): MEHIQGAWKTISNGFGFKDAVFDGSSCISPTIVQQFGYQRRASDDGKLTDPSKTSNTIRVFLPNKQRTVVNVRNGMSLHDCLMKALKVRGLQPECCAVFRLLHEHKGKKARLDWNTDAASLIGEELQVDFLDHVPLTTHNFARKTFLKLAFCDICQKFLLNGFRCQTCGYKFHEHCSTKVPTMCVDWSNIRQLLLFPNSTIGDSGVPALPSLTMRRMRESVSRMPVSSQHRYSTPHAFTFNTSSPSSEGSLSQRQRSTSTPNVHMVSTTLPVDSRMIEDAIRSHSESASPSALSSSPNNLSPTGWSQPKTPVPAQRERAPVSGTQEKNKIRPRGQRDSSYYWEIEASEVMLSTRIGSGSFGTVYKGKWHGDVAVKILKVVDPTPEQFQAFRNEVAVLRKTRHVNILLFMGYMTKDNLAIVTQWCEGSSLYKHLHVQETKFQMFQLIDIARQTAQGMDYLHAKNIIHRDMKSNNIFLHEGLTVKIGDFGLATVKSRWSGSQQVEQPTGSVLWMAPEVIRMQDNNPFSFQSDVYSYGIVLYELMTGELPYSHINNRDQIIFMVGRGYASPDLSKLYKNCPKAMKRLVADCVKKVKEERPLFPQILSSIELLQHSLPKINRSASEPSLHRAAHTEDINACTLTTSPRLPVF
Chain of Tyrosine-protein kinase BTK (Homo sapiens) (Q06187 whole entry): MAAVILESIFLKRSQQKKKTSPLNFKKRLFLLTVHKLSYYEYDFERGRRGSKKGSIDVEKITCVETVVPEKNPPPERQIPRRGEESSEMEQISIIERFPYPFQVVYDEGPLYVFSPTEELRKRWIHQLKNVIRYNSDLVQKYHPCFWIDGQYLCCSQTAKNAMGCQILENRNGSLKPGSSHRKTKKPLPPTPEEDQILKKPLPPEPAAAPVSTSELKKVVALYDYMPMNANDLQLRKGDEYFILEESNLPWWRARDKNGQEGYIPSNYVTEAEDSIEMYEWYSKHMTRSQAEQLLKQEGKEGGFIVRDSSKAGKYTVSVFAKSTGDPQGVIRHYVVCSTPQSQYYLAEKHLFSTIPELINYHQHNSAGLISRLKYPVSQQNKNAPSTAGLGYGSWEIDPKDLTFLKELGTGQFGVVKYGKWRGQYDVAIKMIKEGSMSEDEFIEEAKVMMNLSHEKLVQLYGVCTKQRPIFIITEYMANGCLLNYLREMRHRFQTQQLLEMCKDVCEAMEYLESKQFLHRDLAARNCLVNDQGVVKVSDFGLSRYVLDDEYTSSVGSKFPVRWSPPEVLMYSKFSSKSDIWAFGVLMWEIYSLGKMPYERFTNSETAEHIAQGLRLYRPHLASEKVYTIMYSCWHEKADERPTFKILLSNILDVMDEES
Chain of Rho-associated protein kinase 2 (Homo sapiens) (O75116 whole entry, looked up): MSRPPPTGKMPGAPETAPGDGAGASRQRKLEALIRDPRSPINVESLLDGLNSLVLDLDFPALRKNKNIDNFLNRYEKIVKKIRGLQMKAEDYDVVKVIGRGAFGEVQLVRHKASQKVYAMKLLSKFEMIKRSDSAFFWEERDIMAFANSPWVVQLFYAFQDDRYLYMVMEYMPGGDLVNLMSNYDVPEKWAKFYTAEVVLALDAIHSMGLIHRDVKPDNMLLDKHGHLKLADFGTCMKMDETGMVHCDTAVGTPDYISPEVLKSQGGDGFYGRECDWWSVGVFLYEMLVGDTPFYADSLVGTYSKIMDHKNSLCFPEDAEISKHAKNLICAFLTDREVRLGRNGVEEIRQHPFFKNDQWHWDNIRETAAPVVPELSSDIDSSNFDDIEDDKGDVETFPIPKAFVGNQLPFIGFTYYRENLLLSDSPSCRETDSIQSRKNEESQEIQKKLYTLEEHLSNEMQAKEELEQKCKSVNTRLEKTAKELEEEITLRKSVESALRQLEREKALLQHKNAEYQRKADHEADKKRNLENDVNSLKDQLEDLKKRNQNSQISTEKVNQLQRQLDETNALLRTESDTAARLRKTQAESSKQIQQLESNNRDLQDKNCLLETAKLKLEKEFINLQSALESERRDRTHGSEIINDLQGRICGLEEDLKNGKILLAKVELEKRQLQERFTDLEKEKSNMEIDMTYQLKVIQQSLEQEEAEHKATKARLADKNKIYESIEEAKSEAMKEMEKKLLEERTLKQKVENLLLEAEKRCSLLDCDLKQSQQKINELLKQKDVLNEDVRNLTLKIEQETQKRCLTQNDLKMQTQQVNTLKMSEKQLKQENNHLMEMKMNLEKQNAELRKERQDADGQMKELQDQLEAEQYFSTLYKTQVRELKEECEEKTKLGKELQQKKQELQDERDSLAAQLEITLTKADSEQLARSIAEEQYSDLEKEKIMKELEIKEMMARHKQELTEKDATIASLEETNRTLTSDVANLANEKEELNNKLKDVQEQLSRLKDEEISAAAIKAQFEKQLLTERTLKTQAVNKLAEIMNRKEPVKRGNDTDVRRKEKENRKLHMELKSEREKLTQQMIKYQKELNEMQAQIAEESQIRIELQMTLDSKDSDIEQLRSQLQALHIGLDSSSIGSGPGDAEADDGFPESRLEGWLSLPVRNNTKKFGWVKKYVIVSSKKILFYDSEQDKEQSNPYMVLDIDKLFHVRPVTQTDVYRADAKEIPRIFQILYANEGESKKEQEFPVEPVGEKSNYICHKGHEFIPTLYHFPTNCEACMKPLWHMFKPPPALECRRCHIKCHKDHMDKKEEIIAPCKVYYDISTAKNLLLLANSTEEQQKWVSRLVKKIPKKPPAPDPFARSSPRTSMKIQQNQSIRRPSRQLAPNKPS

In assay [1], `O=S(=O)(c1cccc2cnccc12)N1CCCC2(CCCNC2)C1` (stereo not given) had a pIC50 of 5.44.
`c1ccc(C2CCNC3(CCN(c4ncnc5[nH]cnc45)CC3)C2)cc1` (racemic): the inhibition was 13% in assay [2]; 66% in assay [3]; 77% in [4]; 95% in assay [5]; 18% in assay [6]; 29% in [7]. Moreover, the inhibition was 99% in [8], 0% in [9] and 30% in assay [10]. This molecule also showed a negative logarithm of the IC50 (pIC50) in assay [1] of 6.83.
For `O=C(O)C1CCC2(CCN(c3ncnc4[nH]cnc34)CC2)NC1` (racemic), on Aurora kinase A, the pIC50 was 5.21.
`c1nc(N2CCC3(CCCNC3)CC2)c2nc[nH]c2n1`: the pIC50 is 7.10 in [1] and 5.01 on Aurora kinase A.
With `c1ccc(CC2CCC3(CCN(c4ncnc5[nH]cnc45)CC3)NC2)cc1` (racemic), the inhibition in assay [2] was determined as 11%; in assay [3], 24%; in assay [4] it was 53%; in assay [5], 27%; in [6], 18%; in assay [7], 28%. Besides, the values for the inhibition in [8], in [9] and in [10] were 78%, 0% and 30%, respectively.
`c1nc(N2CCC3(CCCCN3)CC2)c2nc[nH]c2n1`: the negative logarithm of the IC50 (pIC50) in assay [1] is 6.00; on Aurora kinase A, 5.11.
As for `c1ccc(CC2CCNC3(CCN(c4ncnc5[nH]cnc45)CC3)C2)cc1` (racemic), the inhibition in [2] is 15%; in [3], 64%; in assay [4], 86%; in assay [5], 94%; in [6], 14%; in [7], 20%. The inhibition in assay [8] turned out to be 98%; in assay [9] it was 11%; in assay [10], 12%. In addition, the pIC50 in [1] was 7.51.
